Details in all cases: stereoisomer not certain
The target of one assay is T1, OR1L3 (Homo sapiens) (UniProt Q8NH93).
T1 sequence (whole entry): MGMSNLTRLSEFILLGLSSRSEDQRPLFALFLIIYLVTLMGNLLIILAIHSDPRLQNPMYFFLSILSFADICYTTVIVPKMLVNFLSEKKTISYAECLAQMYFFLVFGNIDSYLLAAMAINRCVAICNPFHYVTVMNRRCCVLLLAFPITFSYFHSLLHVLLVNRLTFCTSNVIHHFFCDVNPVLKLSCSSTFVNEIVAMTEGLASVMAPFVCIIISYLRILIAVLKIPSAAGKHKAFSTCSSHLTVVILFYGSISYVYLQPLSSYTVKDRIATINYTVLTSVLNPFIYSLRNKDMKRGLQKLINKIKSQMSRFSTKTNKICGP
The essentials: (§1)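 Assay methods differ from source to source, frequently being transient luciferase assays in mammalian cell lines. For each receptor–molecule pair, the label responsive (active) applies when the original authors judged the measured signal statistically different from baseline, and non-responsive (inactive) applies otherwise.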

In a further assay the target is T2, OR1G1 (Homo sapiens) (UniProt P47890).
T2 sequence (whole entry): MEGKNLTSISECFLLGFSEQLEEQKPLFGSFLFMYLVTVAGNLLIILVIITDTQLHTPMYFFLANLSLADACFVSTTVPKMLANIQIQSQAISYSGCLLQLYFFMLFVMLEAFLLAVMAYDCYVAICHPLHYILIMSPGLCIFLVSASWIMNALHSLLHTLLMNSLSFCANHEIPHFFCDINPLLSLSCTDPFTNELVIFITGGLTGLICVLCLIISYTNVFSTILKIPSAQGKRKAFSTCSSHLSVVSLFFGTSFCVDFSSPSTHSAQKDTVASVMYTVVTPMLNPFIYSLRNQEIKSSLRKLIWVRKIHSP
The essentials: as §1

Another assay concerns the target OR1E3 (Homo sapiens) (UniProt Q8WZA6). The gist of the method: as §1
For a further assay, the target named is OR1F1 (Homo sapiens) (UniProt O43749). The essentials: as §1
Another assay addresses OR1F12P (Homo sapiens) (UniProt Q8NHA8). The essentials:
as §1

Another assay addresses OR1I1 (Homo sapiens) (UniProt O60431). The essentials: as §1
In another assay the target is OR1J1 (Homo sapiens) (UniProt Q8NGS3). The gist of the method:
as §1

The target in another assay is OR1K1 (Homo sapiens) (UniProt Q8NGR3). The essentials:
as §1

The target in another assay is OR1L1 (Homo sapiens) (UniProt Q8NH94). The essentials: as §1
In another assay the target is OR1L4 (Homo sapiens) (UniProt Q8NGR5). The gist of the method:
as §1

The next assay deals with OR1L6 (Homo sapiens) (UniProt Q8NGR2). The essentials:
as §1

The target in a further assay is OR1L8 (Homo sapiens) (UniProt Q8NGR8). The gist of the method: as §1
The next assay deals with OR1M1 (Homo sapiens) (UniProt Q8NGA1). The essentials: as §1
Another assay deals with OR1F1. The gist of the method: as §1
Another assay addresses OR1J2 (Homo sapiens) (UniProt Q8NGS2). The gist of the method:
as §1

A further assay deals with OR1J4 (Homo sapiens) (UniProt Q8NGS1). The essentials:
as §1

In the next assay the test system is OR1L1. The gist of the method:
as §1

The subject of the next assay is OR1L4. The essentials: as §1
The next assay deals with OR1L6. The gist of the method:
as §1

For the next assay, the system named is OR1L8 T27P R211P. The gist of the method:
as §1

Sequence of OR1F1 (Homo sapiens) (O43749 whole entry): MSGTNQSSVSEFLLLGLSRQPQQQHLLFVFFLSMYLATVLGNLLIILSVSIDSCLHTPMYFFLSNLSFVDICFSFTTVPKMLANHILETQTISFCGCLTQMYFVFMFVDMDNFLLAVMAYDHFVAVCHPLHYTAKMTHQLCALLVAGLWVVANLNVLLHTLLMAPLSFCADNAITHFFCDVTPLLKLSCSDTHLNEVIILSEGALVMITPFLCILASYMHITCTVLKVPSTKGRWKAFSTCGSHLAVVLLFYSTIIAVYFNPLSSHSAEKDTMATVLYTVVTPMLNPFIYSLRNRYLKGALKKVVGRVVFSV
Sequence of OR1M1 (Homo sapiens) (Q8NGA1 whole entry): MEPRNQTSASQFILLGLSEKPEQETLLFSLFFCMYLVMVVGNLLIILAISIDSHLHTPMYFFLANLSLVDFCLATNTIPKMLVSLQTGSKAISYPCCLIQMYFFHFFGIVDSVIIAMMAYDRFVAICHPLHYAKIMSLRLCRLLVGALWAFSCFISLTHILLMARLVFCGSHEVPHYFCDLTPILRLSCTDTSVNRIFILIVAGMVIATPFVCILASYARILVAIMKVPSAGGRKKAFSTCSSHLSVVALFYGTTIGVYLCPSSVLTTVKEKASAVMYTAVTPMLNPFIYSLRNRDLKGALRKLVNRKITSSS
Sequence of OR1L4 (Homo sapiens) (Q8NGR5 whole entry): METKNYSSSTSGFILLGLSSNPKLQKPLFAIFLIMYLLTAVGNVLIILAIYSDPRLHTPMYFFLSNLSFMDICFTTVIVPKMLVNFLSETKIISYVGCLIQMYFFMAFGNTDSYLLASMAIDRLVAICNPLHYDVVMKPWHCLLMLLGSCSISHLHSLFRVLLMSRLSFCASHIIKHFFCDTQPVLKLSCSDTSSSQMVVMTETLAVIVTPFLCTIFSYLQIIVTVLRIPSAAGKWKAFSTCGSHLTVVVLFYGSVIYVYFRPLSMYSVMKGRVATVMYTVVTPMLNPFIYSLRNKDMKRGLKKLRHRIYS
Sequence of OR1F12P (Homo sapiens) (Q8NHA8 whole entry): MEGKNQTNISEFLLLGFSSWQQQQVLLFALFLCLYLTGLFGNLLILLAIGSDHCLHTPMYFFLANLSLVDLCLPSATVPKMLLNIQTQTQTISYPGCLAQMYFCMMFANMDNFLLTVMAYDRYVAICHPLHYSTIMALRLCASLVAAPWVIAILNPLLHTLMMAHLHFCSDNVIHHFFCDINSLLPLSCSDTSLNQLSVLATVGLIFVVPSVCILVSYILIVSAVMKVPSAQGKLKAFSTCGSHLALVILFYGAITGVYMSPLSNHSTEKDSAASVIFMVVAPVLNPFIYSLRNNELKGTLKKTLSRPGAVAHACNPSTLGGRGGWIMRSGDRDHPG
Sequence of OR1L8 (Homo sapiens) (Q8NGR8 whole entry): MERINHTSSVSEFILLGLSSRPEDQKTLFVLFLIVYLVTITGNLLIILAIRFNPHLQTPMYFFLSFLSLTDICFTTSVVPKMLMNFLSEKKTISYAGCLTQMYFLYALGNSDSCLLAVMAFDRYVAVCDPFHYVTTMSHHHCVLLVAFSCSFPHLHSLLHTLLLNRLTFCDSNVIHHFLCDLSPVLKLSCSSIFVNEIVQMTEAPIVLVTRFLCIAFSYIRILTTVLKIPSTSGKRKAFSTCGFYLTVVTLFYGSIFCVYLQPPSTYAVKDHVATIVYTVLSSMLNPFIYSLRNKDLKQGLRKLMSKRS
Sequence of OR1I1 (Homo sapiens) (O60431 whole entry): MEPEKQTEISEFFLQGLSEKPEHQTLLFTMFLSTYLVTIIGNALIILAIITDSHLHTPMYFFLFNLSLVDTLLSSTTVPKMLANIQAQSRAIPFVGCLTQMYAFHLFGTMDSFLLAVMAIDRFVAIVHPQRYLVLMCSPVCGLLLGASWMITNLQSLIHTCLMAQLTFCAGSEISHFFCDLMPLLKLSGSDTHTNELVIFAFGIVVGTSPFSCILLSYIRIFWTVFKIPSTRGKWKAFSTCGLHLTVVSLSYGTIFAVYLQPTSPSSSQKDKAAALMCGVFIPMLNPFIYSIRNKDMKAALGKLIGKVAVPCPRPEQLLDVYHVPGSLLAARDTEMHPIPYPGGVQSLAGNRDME
Sequence of OR1K1 (Homo sapiens) (Q8NGR3 whole entry): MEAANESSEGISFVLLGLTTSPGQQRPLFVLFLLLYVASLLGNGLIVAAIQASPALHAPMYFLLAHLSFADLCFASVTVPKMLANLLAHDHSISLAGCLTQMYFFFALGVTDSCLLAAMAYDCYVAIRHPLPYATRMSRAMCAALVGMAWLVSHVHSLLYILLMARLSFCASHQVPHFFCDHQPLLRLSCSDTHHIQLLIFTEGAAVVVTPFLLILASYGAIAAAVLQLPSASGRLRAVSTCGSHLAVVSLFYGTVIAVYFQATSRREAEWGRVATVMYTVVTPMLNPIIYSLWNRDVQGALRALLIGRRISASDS
Sequence of OR1J1 (Homo sapiens) (Q8NGS3 whole entry): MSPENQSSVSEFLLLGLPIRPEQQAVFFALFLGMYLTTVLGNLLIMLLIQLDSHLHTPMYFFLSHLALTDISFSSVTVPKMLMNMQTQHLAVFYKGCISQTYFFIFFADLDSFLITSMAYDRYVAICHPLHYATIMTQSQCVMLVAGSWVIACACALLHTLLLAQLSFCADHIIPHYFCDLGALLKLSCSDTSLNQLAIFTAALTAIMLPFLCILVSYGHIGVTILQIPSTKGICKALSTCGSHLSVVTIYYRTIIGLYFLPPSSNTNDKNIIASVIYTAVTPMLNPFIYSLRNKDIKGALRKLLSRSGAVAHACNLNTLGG
Sequence of OR1L4 (as listed by the source): as the sequence (Q8NGR5 whole entry) above, with G234R counted along it
Sequence of OR1E3 (Homo sapiens) (Q8WZA6 whole entry): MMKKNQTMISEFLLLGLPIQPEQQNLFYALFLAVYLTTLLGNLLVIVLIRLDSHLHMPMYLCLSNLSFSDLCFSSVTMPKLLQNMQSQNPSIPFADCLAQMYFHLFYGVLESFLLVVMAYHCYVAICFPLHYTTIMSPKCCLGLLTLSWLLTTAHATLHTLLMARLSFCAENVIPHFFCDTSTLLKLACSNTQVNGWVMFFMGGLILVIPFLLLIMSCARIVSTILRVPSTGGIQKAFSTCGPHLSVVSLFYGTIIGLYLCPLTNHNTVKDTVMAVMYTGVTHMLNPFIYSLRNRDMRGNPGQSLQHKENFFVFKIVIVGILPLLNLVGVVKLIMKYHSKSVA
Sequence of OR1J4 (Homo sapiens) (Q8NGS1 whole entry): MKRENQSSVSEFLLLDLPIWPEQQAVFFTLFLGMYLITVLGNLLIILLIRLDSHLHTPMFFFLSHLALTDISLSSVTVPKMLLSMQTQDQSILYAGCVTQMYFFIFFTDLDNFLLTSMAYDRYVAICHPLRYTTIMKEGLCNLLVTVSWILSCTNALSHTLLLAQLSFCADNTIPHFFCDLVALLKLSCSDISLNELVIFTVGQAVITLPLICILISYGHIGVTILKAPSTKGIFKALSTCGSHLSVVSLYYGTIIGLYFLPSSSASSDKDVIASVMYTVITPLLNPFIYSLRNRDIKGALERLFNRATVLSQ
Sequence of OR1F1 (as listed by the source): as the sequence (O43749 whole entry) above, with F75S counted along it
Sequence of OR1J2 (Homo sapiens) (Q8NGS2 whole entry): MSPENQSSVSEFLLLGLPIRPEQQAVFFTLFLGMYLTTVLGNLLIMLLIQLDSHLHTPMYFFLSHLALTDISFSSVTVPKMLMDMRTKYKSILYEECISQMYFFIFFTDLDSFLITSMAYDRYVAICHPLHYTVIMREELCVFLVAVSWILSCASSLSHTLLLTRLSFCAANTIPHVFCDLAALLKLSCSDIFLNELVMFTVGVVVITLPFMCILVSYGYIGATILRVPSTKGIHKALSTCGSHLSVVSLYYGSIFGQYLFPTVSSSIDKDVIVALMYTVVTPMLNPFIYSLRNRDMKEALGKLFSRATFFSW
Sequence of OR1L1 (Homo sapiens) (Q8NH94 whole entry): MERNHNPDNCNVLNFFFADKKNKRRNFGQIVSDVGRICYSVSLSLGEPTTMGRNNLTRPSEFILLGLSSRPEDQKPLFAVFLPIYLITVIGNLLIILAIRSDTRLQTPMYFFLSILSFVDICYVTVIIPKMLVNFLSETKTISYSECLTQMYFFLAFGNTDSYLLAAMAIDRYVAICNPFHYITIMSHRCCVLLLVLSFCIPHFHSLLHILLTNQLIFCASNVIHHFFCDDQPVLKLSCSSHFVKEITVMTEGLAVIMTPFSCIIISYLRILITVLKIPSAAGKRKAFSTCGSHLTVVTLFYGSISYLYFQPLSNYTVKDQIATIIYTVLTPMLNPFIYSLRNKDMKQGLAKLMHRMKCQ
Sequence of OR1L6 (as listed by the source): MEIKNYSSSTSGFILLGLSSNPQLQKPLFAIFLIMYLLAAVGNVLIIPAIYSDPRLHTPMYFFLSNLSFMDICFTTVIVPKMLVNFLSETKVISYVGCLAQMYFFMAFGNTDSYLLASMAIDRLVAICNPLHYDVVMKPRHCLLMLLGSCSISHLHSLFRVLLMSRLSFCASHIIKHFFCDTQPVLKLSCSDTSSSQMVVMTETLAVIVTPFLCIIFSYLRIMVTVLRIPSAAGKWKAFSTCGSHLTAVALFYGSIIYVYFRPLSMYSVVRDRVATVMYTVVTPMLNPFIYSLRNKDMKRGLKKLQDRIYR
Sequence of OR1L1 (as listed by the source): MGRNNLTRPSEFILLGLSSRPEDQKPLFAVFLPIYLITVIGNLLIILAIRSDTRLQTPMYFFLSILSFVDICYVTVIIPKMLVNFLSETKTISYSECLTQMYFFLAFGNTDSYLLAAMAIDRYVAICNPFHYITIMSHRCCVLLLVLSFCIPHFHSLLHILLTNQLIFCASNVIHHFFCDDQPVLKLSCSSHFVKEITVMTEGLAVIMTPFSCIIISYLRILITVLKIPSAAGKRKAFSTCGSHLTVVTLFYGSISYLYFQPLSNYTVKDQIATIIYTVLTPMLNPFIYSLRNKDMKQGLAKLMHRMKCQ

As for `O=CC=Cc1ccccc1`, the “odorant receptor agonist call” value in the assay with OR1L3 (Homo sapiens) was “inactive”.

As for `C=CCc1ccc2c(c1)OCO2`, in the assay with OR1G1 (Homo sapiens), the “odorant receptor agonist call” value was “active”.

For `CC(=O)CCc1ccc2c(c1)OCO2`, the “odorant receptor agonist call” value with OR1G1 (Homo sapiens) is “active”.

As for `CC(C=O)Cc1ccc2c(c1)OCO2` (stereo not given), the “odorant receptor agonist call” value with OR1G1 (Homo sapiens) is “inactive”.

In the case of `O=Cc1ccccc1`, the “odorant receptor agonist call” value with OR1G1 (Homo sapiens) was “active”. Moreover, in the assay with OR1L3 (Homo sapiens), the “odorant receptor agonist call” value is “inactive”.

For `COc1ccc(C=O)cc1`, the “odorant receptor agonist call” value in the assay with OR1G1 (Homo sapiens) was “inactive”.

As for `C=CCc1ccc(OC)cc1`, the “odorant receptor agonist call” value with OR1G1 (Homo sapiens) and with OR1L3 (Homo sapiens) was “inactive” each time.

For the molecule `c1ccncc1`, the “odorant receptor agonist call” value in the assay with OR1G1 (Homo sapiens) is “active”.

Consider `Cc1c([N+](=O)[O-])c(C)c([N+](=O)[O-])c(C(C)(C)C)c1[N+](=O)[O-]`, for which the “odorant receptor agonist call” value with OR1E3 (Homo sapiens), with OR1F1 (Homo sapiens), with OR1F12P (Homo sapiens), with OR1G1 (Homo sapiens), with OR1I1 (Homo sapiens) and with OR1J1 (Homo sapiens) was “inactive” throughout. The “odorant receptor agonist call” value in the assay with OR1K1 (Homo sapiens), with OR1L1 (Homo sapiens), with OR1L3 (Homo sapiens), in the assay with OR1L4 (Homo sapiens), with OR1L6 (Homo sapiens) and in the assay with OR1L8 (Homo sapiens) was “inactive” each time. Also, the “odorant receptor agonist call” value in the assay with OR1M1 (Homo sapiens) was “inactive”.

Regarding `C=CCOC(=O)Cc1ccccc1`, the “odorant receptor agonist call” value with OR1F1 (Homo sapiens), in the assay with OR1F12P (Homo sapiens), in the assay on OR1F1, with OR1G1 (Homo sapiens), with OR1I1 (Homo sapiens) and with OR1J1 (Homo sapiens) was “inactive” each time. Besides, the “odorant receptor agonist call” value with OR1J2 (Homo sapiens), with OR1J4 (Homo sapiens), with OR1K1 (Homo sapiens), in the assay on OR1L1, with OR1L3 (Homo sapiens) and with OR1L4 (Homo sapiens) was “inactive” throughout. Besides, the “odorant receptor agonist call” value in the assay with OR1L4, in the assay with OR1L6, with OR1L8 (Homo sapiens), with OR1L8 T27P R211P and with OR1M1 (Homo sapiens) was “inactive” throughout.

(Values after the M2OR odorant receptor database.)
